# A selection: hits, their analogues and other compounds. The true share with any hit is near 1.9%.
# Jurkat NFkB inh: inhibitors of induced NF-kB luciferase reporter, primary screen, TCR NF-kB activation inhibitor project, cell-based, luminescence, uHTS. Jurkat, PMA/ionomycin-induced NF-kB luciferase reporter. inhibition, % at 4 µM. 0.53% of 330,000 active; in the data active = inhibition above about 50%
# H9c2 TAG inh: inhibitors of triacylglycerol accumulation, primary screen, cell-based, uHTS, fluorescence, H9c2; AID 651582, 2012; H9c2 cells, Nile Red lipid (TAG) fluorescence; cells loaded with 200 µM oleic acid; 0.66% of 230,000 active; inhibition, % at 12.5 µM;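 active = pattern-corrected inhibition of lipid staining of at least 50% with the nuclear-stain viability signal not falling by more than 50%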
# Hep lipid drop: inhibitors of hepatocyte lipid droplet formation, primary screen, imaging, high-throughput imaging, BODIPY stain; AID 1656, 2009; AML12 mouse hepatocytes, oleate lipid droplets; 0.4% of 240,000 active; inhibition, % at 6.5 µM;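 active = lipid droplet intensity inhibited by at least 50%, with more than 500 cells counted; inconclusive = wells with under 300 cells, treated as cytotoxic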
#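 Assay system: AML12 hepatocytes (mouse) / Also added: 100 µM oleic acid challenge / Times: overnight treatment with compound plus oleate / Detection: high-content imaging of BODIPY-stained droplets and DAPI nuclei / Evaluation: % inhibition of lipid droplet signal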
# aSyn 5UTR inh: MLPCN primary screen, SNCA 5' untranslated region; alpha-synuclein 5'UTR reporter, inhibitor activity; inhibition, % (tested at 7.5 µM); 0.82% of 300,000 active; AID 1813, 2009; in the data active = inhibition above about 60%; inconclusive = no clear call, values can overlap the other calls;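 also: H4 neuroglioblastoma cells stably carrying SNCA 5'UTR luciferase fusion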
# APP transl inh: inhibitors of APP translation via 5'UTR reporter, primary screen, APP 5'UTR luciferase, SH-SY5Y cells | inhibition, % at 2 µM | SH-SY5Y APP 5'UTR-luciferase reporter, luminescence | AID 1285, 2008 | 0.82% of 190,000 active;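 active = inhibition above a set limit, derived from the sample mean plus 3 SD, cut at about 45% in these data; inconclusive = one replicate passes the limit while the other fails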
# 697 NFkB inh: inhibitors of PMA/ionomycin-induced NF-kB reporter, 697 cells, primary screen, B-cell NF-kB inhibitor project, cell-based, luminescence, uHTS; 697 B-cell NF-kB luciferase reporter, 16 h; inhibition, % at 4 µM; 0.33% of 330,000 active; AID 435022, 2010; in the data active = inhibition above about 35%
# Numbers stand for hits; - = inactive; ? = inconclusive; . = not tested or not shown.
SMILES,Jurkat NFkB inh,H9c2 TAG inh,Hep lipid drop,aSyn 5UTR inh,APP transl inh,697 NFkB inh
CCCCNC(=O)C1(C)CCN1C(=O)c1cncc(Br)c1 (stereo unspecified),.,-,.,.,.,.
Cc1ccc(OCCn2cnc3cc([N+](=O)[O-])ccc3c2=O)cc1,-,-,-,-,-,-
Nc1c(Cl)ncnc1N/N=C/c1ccc2ccccc2n1,.,-,-,.,66,.
O=C1c2cccc3cccc(c23)C(=O)N1c1ccccc1Cl,-,.,-,-,.,-
CC1(C(=O)NS(=O)(=O)c2cccc(F)c2)CCN1C(=O)Cc1ccccc1 (stereo unspecified),.,-,.,.,.,.
O=C1/C(=C/c2ccccn2)COc2ccccc21,-,-,-,-,-,-
CC(C)(C)C(=O)Nc1nc(-c2ccccc2)ns1,-,-,-,-,-,-
COc1cccc(NC(=O)CCN2C(=O)C3CC=CCC3C2=O)c1 (stereo unspecified),-,.,-,-,.,-
Cc1nnc(NC(=O)c2sc3ccccc3c2Cl)s1,-,-,.,-,-,-
CCC(=O)OCCNc1cc(SCCC(=O)OC)c2nonc2c1[N+](=O)[O-],-,-,-,-,-,-
Cc1ccc([C@H]2C[C@@H](O)[C@H](n3cc(-c4ccc(F)cc4)nn3)CN2C(=O)C2CCCCC2)cc1,.,-,.,.,.,.
COc1cc2c(O)c3c(c(-c4ccc5c(c4)OCO5)c2cc1OC)C(=O)OC3,-,.,.,108,-,-
O=C(Nc1nnc(SCc2ccc(F)cc2)s1)c1ccccn1,-,-,-,63.2,-,-
CNc1c(NS(=O)(=O)c2cc(OC)ccc2OC)c(=O)oc2ccccc12,-,.,-,-,.,-
Cc1cc(C(F)F)n2nc(C(=O)Nc3sc4c(c3C#N)CCC4)nc2n1,-,.,-,-,-,-
NNC(=O)C1CC(O)CN1S(=O)(=O)c1ccc2ccccc2c1 (stereo unspecified),-,-,.,.,.,-
CCOC(=O)c1c(SCCN2CCCC2)n(-c2ccccc2)c(=S)n(-c2ccccc2)c1=O,.,82,.,.,.,.
O=C(CSc1nc2ccccc2n1Cc1ccc(Cl)cc1)N/N=C/c1ccc(C(=O)O)cc1,-,-,-,-,54,-
Oc1c(CN2CCOCC2)cc(COCc2ccccc2)c2cccnc12,.,.,-,114,92,.
CN1CCN(c2cc3c(c4c2[nH]c2ccccc24)C(=O)CC(C)(C)C3)CC1,-,54,.,-,-,-
Clc1ccc(-c2nnc(NC3=NCCCCC3)o2)cc1,-,-,.,75,-,-
O=C(c1ccccc1)c1coc2c1C(=O)c1ccccc1C2=O,-,-,-,-,-,-
COc1cc(NC(=O)Cn2ncc(Cl)c(Cl)c2=O)c(C)cc1[N+](=O)[O-],.,-,-,121,95,.
CCCn1c(C)cc(C(=O)COc2ccc(C)nc2[N+](=O)[O-])c1C,-,.,-,-,-,-
CC(C)Sc1nc(SCC(=O)NCc2ccco2)c2c3c(sc2n1)COC(C)(C)C3,-,-,.,-,-,-
SMILES,Jurkat NFkB inh,H9c2 TAG inh,Hep lipid drop,aSyn 5UTR inh,APP transl inh,697 NFkB inh
O=C(CCc1ccccc1)Nc1ccc(F)cc1F,-,.,-,-,47,-
Cc1c(Cl)cccc1N1C(=O)c2ccccc2C1=O,-,.,-,-,68,-
COc1ccccc1-c1cc(C(=O)Nc2cccnc2)no1,.,.,.,?,96,.
CC1(C)CC(NC(=O)C2CCN(S(=O)(=O)c3ccc(F)cc3)CC2)CC(C)(C)N1,-,.,-,-,.,-
Cc1[nH]c(N=Nc2ccccc2)nc1N=Nc1ccccc1,-,-,-,63,.,-
CC(OC(=O)C1CC(=O)N(Cc2ccccc2)C1)C(=O)Nc1cccc(C#N)c1 (stereo unspecified),-,-,-,-,.,-
Cn1cc([N+](=O)[O-])c(C(=O)Nc2cc(Oc3ccccc3)cc([N+](=O)[O-])c2)n1,.,.,-,-,97,.
COC(=O)c1[nH]c2cccc(OC)c2c1NC(=O)C(C)N1CCC(C)CC1 (stereo unspecified),-,.,-,-,66,-
CCOc1ccc(N(CC(=O)Nc2ccccc2OC)S(=O)(=O)c2ccccc2)cc1,-,.,-,123,.,-
CN(C)c1ccc(/C=C2\SC(=O)N(CCc3nnc(N)s3)C2=O)cc1,-,-,-,80,.,-
COc1ccc(/C=N/n2cnn(Cc3ccccc3Cl)c2=S)cc1,-,-,-,-,80.4,-
O=C(NCc1ccco1)C(=O)NCC(c1ccco1)N1CCOCC1 (stereo unspecified),-,-,-,-,-,-
CC1CCCN(CC(O)COc2ccc(S(=O)(=O)N3CCCC3)cc2[N+](=O)[O-])C1 (stereo unspecified),-,-,.,.,.,-
O=C(CCCCn1c(=S)[nH]c2ccsc2c1=O)NCc1ccc2c(c1)OCO2,-,-,-,-,-,-
CC(C)[C@@H]1CC[C@@H](C)C[C@H]1OC(=O)C[n+]1cc(-c2ccc(Cl)cc2)n2c1CCCCC2,-,80,-,-,.,-
Cc1ccc(CCNc2ccc3ccccc3c2)cn1,-,-,.,-,-,-
CN1Cc2cc(C(=O)c3cc(Cl)cc(CSc4ncccn4)c3O)cnc2NC1=O,-,.,.,79,96,-
CCC(Sc1nc(N)cc(=O)[nH]1)C(=O)Nc1cc(C)on1 (stereo unspecified),-,-,-,-,-,-
Cc1cccc(NC(=O)c2ccc(Cl)c(S(=O)(=O)N3CCc4ccccc43)c2)n1,-,-,.,.,.,-
Cc1cccc(NC(=O)c2nc[nH]c2C(=O)NCCCCNC(=O)c2[nH]cnc2C(=O)Nc2cccc(C)c2)c1,-,77.6,.,.,.,-
CSc1nnc(NC(=O)c2ccc3c(c2)OCO3)s1,-,-,-,81.4,.,-
O=C(Nc1ccc(Cl)cc1)c1nc[nH]c1C(=O)NCCCCNC(=O)c1[nH]cnc1C(=O)Nc1ccc(Cl)cc1,-,110.4,.,.,.,-
O=C(c1cncs1)N1CCCC(CNS(=O)(=O)c2cccs2)C1 (stereo unspecified),-,-,-,-,-,-
CCNC(=S)N/N=C/c1c(C)nn(-c2cccc(Cl)c2)c1Cl,-,.,-,-,-,-
Cc1ccc(S(=O)(=O)N2c3cc(C)ccc3OCC2C(C)(C)C)cc1 (stereo unspecified),-,-,-,-,.,-
Nc1cc2c(cc1Br)-c1c(C(=O)O)cccc1C2O (stereo unspecified),.,-,.,.,.,.
Cc1cc(C(=O)N/N=C\c2cc(C(C)(C)C)ccc2O)n[nH]1,-,-,-,74.7,.,-
Cc1nc2sc(-c3ccccc3)cc2c(=O)n1N,-,-,-,75,.,-
CSc1ncccc1C(=O)OCC(=O)c1ccc(C)s1,-,-,.,.,.,-
CCN(CC)S(=O)(=O)c1cc(OC)ccc1N=Nc1ccc(O)c2ncccc12,-,.,-,?,.,-
